The results in this text go back to ChEMBL document CHEMBL2311384, “Probing the steric requirements of the γ-aminobutyric acid aminotransferase active site with fluorinated analogues of vigabatrin” (Bioorg Med Chem, 2013).

Activity calls are given as the source filed them. The rule behind the calls is not given here.

The target in assay [1] is 4-aminobutyrate aminotransferase, mitochondrial (Sus scrofa) (UniProt P80147). As to the kind of experiment: Reversible inhibition of pig brain GABA-AT using GABA as substrate at 23 mM.
Assay [2] shares this target. As to the kind of experiment: Activity at pig brain GABA-AT assessed as glutamate production at 3 mM preincubated for 20 mins relative to GABA. In short, it runs like this: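 GABA-AT purified from pig brain; substrate tested as turnover substrate in 100 mM potassium pyrophosphate pH 8.6 with α-ketoglutarate; glutamate formed detected by glutamate oxidase/horseradish peroxidase/Amplex Red fluorescence (ex 530, em 590 nm); scaled to glutamate standard curve (0–10 µM); highest rates, between 15 and 25 min, used.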

Assay [3] shares this target. As to the kind of experiment: Time dependent inhibition of pig brain GABA-AT using GABA as substrate at 5 mM up to 150 mins. The method in brief:
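Pig brain GABA-AT in 100 mM potassium phosphate pH 7.0 preincubated at 25 °C with β-mercaptoethanol, α-ketoglutarate and compound (5 mM final); aliquots taken at time points into assay solution (GABA, α-ketoglutarate, NADP+, pH 8.6) with excess SSADH; remaining activity from 340 nm NADPH absorbance rate.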

The target of assay [4] is 4-aminobutyrate aminotransferase, mitochondrial (Sus scrofa, UniProt P80147). Nature of the assay: Reversible inhibition of pig brain GABA-AT using GABA as substrate. The method in brief: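 Pig brain GABA-AT, purified in-house, mixed with excess SSADH (from GABase), then inhibitor at several concentrations added in assay buffer: 87 mM potassium pyrophosphate pH 8.6, 6 mM GABA, 5 mM α-ketoglutarate, 1.25 mM NADP+, 3.3 mM β-mercaptoethanol. Rate read directly without preincubation as NADPH absorbance at 340 nm. IC50 from concentration-response fit; Ki via Cheng-Prusoff.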
Sequence of 4-aminobutyrate aminotransferase, mitochondrial (P80147 whole entry): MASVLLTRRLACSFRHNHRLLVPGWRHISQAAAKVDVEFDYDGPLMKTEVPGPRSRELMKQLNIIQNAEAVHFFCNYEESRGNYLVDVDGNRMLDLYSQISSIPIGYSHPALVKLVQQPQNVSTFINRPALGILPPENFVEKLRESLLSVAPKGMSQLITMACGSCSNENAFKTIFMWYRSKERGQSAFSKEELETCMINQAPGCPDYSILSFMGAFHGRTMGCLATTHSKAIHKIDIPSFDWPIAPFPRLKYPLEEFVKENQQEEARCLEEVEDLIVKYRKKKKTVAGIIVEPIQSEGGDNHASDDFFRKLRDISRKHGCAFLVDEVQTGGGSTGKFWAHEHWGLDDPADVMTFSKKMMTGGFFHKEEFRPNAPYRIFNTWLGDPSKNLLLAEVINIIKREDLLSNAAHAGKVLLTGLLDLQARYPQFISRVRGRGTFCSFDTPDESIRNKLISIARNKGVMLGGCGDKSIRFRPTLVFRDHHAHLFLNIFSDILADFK

Sequence of 4-aminobutyrate aminotransferase, mitochondrial (Sus scrofa) (P80147 whole entry): as above

As to `C[C@H](F)[C@@H](N)CCC(=O)O`, the inhibition result in assay [1] and in assay [3] was “inactive” each time. In assay [2], the Activity is 0.11%.

Turning to `N[C@@H]1C=C[C@H](C(=O)O)C1`, affinity in assay [4] was put at a Ki of 40 µM.

As to `C[C@@H](F)[C@H](N)CCC(=O)O`, the inhibition entry in assay [1] and in assay [3] was “inactive” in each case. In assay [2], the Activity turned out to be 0.02%.

On to `C[C@@H](F)[C@@H](N)CCC(=O)O`, for which the inhibition entry in assay [1] and in assay [3] was “inactive” in each case. Also, in assay [2], the Activity worked out at 0.32%.
